Compound activity deposited in PubChem by several laboratories.
Htt clearance: clearance of mutant huntingtin inclusions, primary screen, imaging, HeLa Exon1htt(103Q)mCFP, confocal imaging | hit rate 0.42% among 47,000 | inhibition, % at 1.5 µM | aggregate imaging; zero = plate's median compound well;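 active means inhibition of aggregate fluorescence above about 70%, also judged a hit by eye on the cell image, limit read from the data, passing the limit was not always enough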;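 further: cells exposed to compound for three days before fixation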
D1 allo mod: D1 CRE-luciferase signal change, two-sided – cell-based, HEK293 D1, dopamine EC30, D1 allosteric modulator project, primary screen; dopamine EC30 potentiation; actives deviate in either direction; AID 641, 2007; B-score at 10 µM; hit rate 5.9% among 58,000;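 active means luminescence count or its row- and column-corrected plate score outside the 99.7% band of the plate's sample wells, on either side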
HEK293 NFkB inh: inhibitors of PMA/ionomycin-induced NF-kB reporter, primary screen, antigen receptor NF-kB inhibitor project, cell-based, HEK-293 luciferase reporter, luminescence. HEK-293 NF-kB luciferase reporter. hit rate 0.21% among 62,000. inhibition, % at 3 µM;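 active means inhibition above the mean of all tested compounds plus 3 SD, cut at about 40% in these data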;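 further: 0% = stimulated DMSO wells and 100% = 10 µM reference inhibitor 5653914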
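Timing: 1 h pretreatment, 16 h stimulation, 37 °C; system: HEK-293 cells with stable firefly luciferase reporter driven by four HIV NF-kB elements; doses: 3 µM once, 0.30% DMSO; measured by: luciferase luminescence; control set: DMSO and 10 µM reference inhibitor; repeats: single test; reagent: PMA plus ionomycin mix as NF-kB-activating stimulus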
M1 antagonist: antagonists of rat M1 muscarinic receptor. CHO-M1 cells, Fluo-4 calcium, ACh EC80 antagonist mode; stronger effect = lower value. AID 628, 2007. hit rate 3.4% among 64,000. B-score at 10 µM. Muscarinic acetylcholine receptor M1 (Rattus norvegicus), P08482;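 active means calcium fluorescence response, raw or row-and-column corrected B-score, differing from the plate sample mean either way at a set confidence level, mostly lower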
Target sequence (P08482 whole entry, looked up): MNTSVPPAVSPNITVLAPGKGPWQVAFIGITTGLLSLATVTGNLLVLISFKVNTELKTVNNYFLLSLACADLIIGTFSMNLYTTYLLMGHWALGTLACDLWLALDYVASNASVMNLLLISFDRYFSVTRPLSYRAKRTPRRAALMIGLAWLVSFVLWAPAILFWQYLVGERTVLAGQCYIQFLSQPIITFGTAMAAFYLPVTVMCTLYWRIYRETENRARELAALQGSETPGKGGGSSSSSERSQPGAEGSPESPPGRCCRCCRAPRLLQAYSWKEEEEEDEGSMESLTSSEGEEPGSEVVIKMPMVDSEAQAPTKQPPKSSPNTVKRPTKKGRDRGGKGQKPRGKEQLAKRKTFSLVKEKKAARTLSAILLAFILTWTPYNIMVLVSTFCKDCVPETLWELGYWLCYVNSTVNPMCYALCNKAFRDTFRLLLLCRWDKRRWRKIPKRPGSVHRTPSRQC
Jurkat viability: cytotoxicity toward Jurkat T cells, primary screen, cytotoxicity control, cell-based, Jurkat E6.1, 60K MLSMR library; Jurkat E6.1 viability, ATP luminescence, 48 h; inhibition, % at 4 µM; hit rate 1.2% among 56,000;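 active means inhibition above the mean inhibition of all tested compounds plus 3 SD, cut at about 28% in these data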
M1 agonist: M1 muscarinic receptor agonists, primary screen, CHO-M1 cells, Fluo-4 calcium, agonist mode | Fluo-4 calcium fluorescence; stronger effect = higher value | AID 626, 2007 | B-score at 10 µM | Muscarinic acetylcholine receptor M1 | hit rate 3% among 64,000;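 active means fluorescence rise, raw or as B-score row- and column-corrected plate score, outside the 99.7% band of its plate's samples, either direction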
* marks the source's active call; other numbers are inactive results; . = not tested or not shown. An excerpt weighted towards active compounds, which were near 9.5% of everything screened.

SMILES	Htt clearance	D1 allo mod	HEK293 NFkB inh	M1 antagonist	Jurkat viability	M1 agonist
CCCCCCC(=O)Nc1c(O)c2ccccc2[nH]c1=O	.	-3.1*	-2	-0.45	9	-0.24
CCOc1cc2[nH]c(=O)n(CC3CCC(C(=O)NC(C)CC)CC3)c(=O)c2cc1OCC (centres undefined)	.	0.085	12	1.1*	2	0.46
O=C(Nc1ccc(CN2CCOCC2)cc1)c1cc2ccccn2n1	6	-7.3*	-7	0.015	4	-1.2
COc1ccccc1NC(=O)c1cc2n(n1)C(C(F)(F)F)CC(c1ccc3c(c1)OCO3)N2 (centres undefined)	-7	-0.14	16	0.8*	0	-0.28
C=CCc1ccccc1OCC(O)CN1CCN(c2ccc(OC)cc2)CC1 (centres undefined)	10	-2.6*	14	-0.77	-3	-0.89
COc1ccc(CNC(=O)COc2ccc(S(=O)(=O)NC(C)C)cc2)cc1	4	-0.019	19	0.84	-11	0.0098
CCOc1ccc(NC(=O)c2ccccc2O)cc1	.	-4.7*	-22	0.0028	7	-1.7
Cc1nc2oc3c(NCc4ccccn4)ncnc3c2c2c1COC(C)(C)C2	.	12*	8	-0.34	-2	-0.19
COCCCNC(=O)CN(c1cccc(Cl)c1)S(C)(=O)=O	.	0.31	-2	.	-2	.
COc1cccc(N2C(=O)C(CC(=O)Nc3ccccc3)N(C3CCCCC3)C2=O)c1 (centres undefined)	.	-7.4*	16	0.18	.	0.054
CCOC(=O)c1sc2ccc(S(=O)(=O)N3CCCCC3)cc2c1N	3	1.5	7	-0.63	.	-0.0085
Cc1c(Cl)cccc1NC(=O)CSc1nnc(CCNC(=O)OC(C)(C)C)o1	37	-0.76	3	-0.64	1	-0.58
CCc1c(C)nc2ncnn2c1NCc1cccs1	-56	.	.	.	.	.
COc1ccc(C(=O)Nc2ccc(S(=O)(=O)Nc3nccnc3OC)cc2)cc1OC	34	-0.31	-6	-19*	-1	25*
CCOC(=O)CCS(=O)(=O)c1nc(-c2ccccc2)cc(C(F)(F)F)n1	36	1.5	10	0.0097	68*	0.86
COc1ccc(NC(=O)COn2nnc3ccc(Cl)cc32)cc1OC	34	-2.6*	26	0.42	1	-0.41
CC1CCC2(CC1)NC(=O)c1ccccc1O2 (centres undefined)	-9	-2.4*	4	0.16	-5	-0.21
O=C(Nc1ccc(O)cc1)c1ccc(C(=O)c2ccccc2)o1	-3	-3.2*	13	-0.24	15	1.8
COc1ccc(CNC(=O)c2c(C)nc3ccccn23)cc1	3	.	.	.	.	.
CN(C)S(=O)(=O)c1ccc(N2CCN(S(=O)(=O)c3ccc(F)cc3)CC2)c(Cl)c1	14	2.4	26	0.14	34*	-0.96
O=C(c1cccc(OC(F)F)c1)N1CCN(c2ncccn2)CC1	25	0.17	18	0.87	-1	0.0057
C=CCSc1nnc(-c2ccccc2NC(=O)CC)c(=O)[nH]1	2	.	10	0.61	-4	-1.1
COc1ccc(CC(=O)Nc2cccc(-c3nnc(-c4ccco4)o3)c2)cc1	7	.	.	-0.55	.	2.4
C1=C(c2ccc(-c3ccccc3)cc2)Nc2ncnn2C1c1ccco1 (centres undefined)	12	-1.2	-6	-1.6	-3	44*
CCOC(=O)Nc1c(O)ccc2oc(C)c(-c3ccccc3)c12	-17	-0.41	11	0.00053	-2	2.4
SMILES	Htt clearance	D1 allo mod	HEK293 NFkB inh	M1 antagonist	Jurkat viability	M1 agonist
CCOc1ccc(-c2nc(N)ncc2Oc2cccc(OC)c2)c(O)c1	-20	.	.	.	.	.
Cc1cccc(-n2ncc3c(N4CCCC4)ncnc32)c1	-15	-7.3*	-18	-0.019	-6	-0.046
CCOC(=O)C1=C(C)NC(SCC(=O)Nc2nc(C)cs2)=C(C#N)C1c1cccs1 (centres undefined)	.	-1.9	.	0.036	.	0.014
COCCn1nnnc1C(c1cc2ccc(OC)cc2[nH]c1=O)N1CCN(C2CCCCC2)CC1 (centres undefined)	-24	-1.2	7	-0.57	1	-0.7
O=C(Cc1cccs1)N1CCN(c2ccccn2)CC1	10	-4.5*	1	0.22	-5	-0.17
COc1ccc(C(=O)Nc2ccc(C)cn2)c(OC)c1	-54	-9.5*	32	0.64	.	-0.073
NC(=O)c1ccccc1N/C=C/C(=O)c1ccccc1	.	-2.5*	-41	1.6	8	1.1
